Measurements from different studies.
Compare with care: the assays were run in different laboratories.
PTGS1: Prostaglandin G/H synthase 1 (PTGS1, Ovis aries, UniProt P05979)
AGTR2: Type-2 angiotensin II receptor (AGTR2, Homo sapiens, UniProt P50052)
BCHE: Cholinesterase (BCHE, Equus caballus, UniProt P81908)

CN(C)Cc1ccc(-c2nc3ccccc3s2)c(-c2cccc(O)c2)c1 has an inhibition of 30.7% (PTGS1; enzyme activity; inhibitor; absorbance; 10 µM).
For c1ccc(C(NCCNC(c2ccccc2)c2ccccc2)c2ccccc2)cc1, the inhibition was 14% (AGTR2; cell-free assay; 10 µM).
CN(C)Cc1ccc(-c2nc3ccccc3s2)c(-c2ccc(O)cc2)c1 has an inhibition of 14.2% (PTGS1; enzyme activity; inhibitor; absorbance; 10 µM).
For COc1cc2c(cc1OC)C(=O)N(CC1CCN(Cc3ccncc3)CC1)C2, the inhibition was 8.2% (BCHE; enzyme activity; inhibitor; Ellman; 1 µM).
With Cc1ccc(-c2nc3ccccc3s2)c(-c2ccc(O)cc2)c1 the inhibition was 8.4% (PTGS1; enzyme activity; inhibitor; absorbance; 10 µM).
For Cn1cc(-c2cc(F)cc(N3CCn4c(cc5c4CCCC5)C3=O)c2CO)cc(Nc2ccc(N3CCN(C4COC4)CC3)cn2)c1=O, the inhibition was -12% (Dual specificity mitogen-activated protein kinase kinase 3 (MAP2K3, Homo sapiens, UniProt P46734); enzyme activity; inhibitor; 0.1 µM).
Cc1ccc(-c2nc3ccccc3s2)c(-c2cccc(O)c2)c1 gave an inhibition of 11.7% (PTGS1; enzyme activity; inhibitor; absorbance; 10 µM).
COc1cc2c(cc1OC)C(=O)N(CCc1c[nH]c3ccccc13)C2 has an inhibition of 0.7% (BCHE; enzyme activity; inhibitor; Ellman; 1 µM).
With Nc1ccc(-c2nc3ccccc3s2)c(-c2ccc(O)cc2)c1 the inhibition was 14.2% (PTGS1; enzyme activity; inhibitor; absorbance; 10 µM).
With CCCCCCCCCCCC(=O)OC[C@@H](COP(=O)(O)OCCNC(=O)c1ccc(Cn2c(=O)[nH]c3c(N)nc(OCCOC)nc32)cc1)OC(=O)CCCCCCCCCCC the inhibition was 55% (Androgen receptor (Ar, Rattus norvegicus, UniProt P15207); ligand displacement; radioligand; 10 µM).
COc1nccc(CN2Cc3cc(OC)c(OC)cc3C2=O)n1 gave an inhibition of 6.1% (BCHE; enzyme activity; inhibitor; Ellman; 1 µM).
For COc1ccc(S(=O)(=O)N2CCCCC2)cc1C, the inhibition was under 30% (AGTR2; ligand displacement; radioligand; 10 µM).
C#Cc1n[nH]c2c(-c3cn(C(C)c4ccccn4)c(=O)[nH]c3=O)cc(F)cc12 (stereo not drawn) gave an inhibition of 3.8% (Activin receptor type-1B (ACVR1B, Homo sapiens, UniProt P36896); enzyme activity; inhibitor; 1 µM).
With COc1cc2c(cc1OC)C(=O)N(Cc1ccc3ccccc3n1)C2 the inhibition was -0.7% (BCHE; enzyme activity; inhibitor; Ellman; 1 µM).
NS(=O)(=O)c1ccc(-c2ncc(Cl)cc2-c2nc3ccccc3s2)cc1 has an inhibition of 6.6% (PTGS1; enzyme activity; inhibitor; absorbance; 10 µM).
For COc1cc2c(cc1OC)C(=O)N(Cc1ccc(F)nc1)C2, the inhibition was -6.8% (BCHE; enzyme activity; inhibitor; Ellman; 1 µM).
Cc1ncc(C)n2nc(/C=C/c3nc(N4CCCC4)cc(N4CCOCC4)n3)nc12 has an inhibition of 15% (cGMP-inhibited 3',5'-cyclic phosphodiesterase 3B (PDE3B, Homo sapiens, UniProt Q13370); enzyme activity; inhibitor; 10 µM).
With COc1cc2c(cc1OC)C(=O)N(CC1CCN(Cc3ccccn3)CC1)C2 the inhibition was 5.4% (BCHE; enzyme activity; inhibitor; Ellman; 1 µM).
CS(=O)(=O)c1ccc(-c2ncccc2-c2nc3ccccc3s2)cc1 has an inhibition of 21.5% (PTGS1; enzyme activity; inhibitor; absorbance; 10 µM).
The inhibition of Cn1cc(-c2cccc(N3CCc4c(sc5c4CC(C)(C)C5)C3=O)c2CO)cc(Nc2ccncn2)c1=O is reported as 6% (Serine/threonine-protein kinase MRCK alpha (CDC42BPA, Homo sapiens, UniProt Q5VT25); enzyme activity; inhibitor; 1 µM).
With COc1cc2c(cc1OC)C(=O)N(Cc1ccncc1)C2 the inhibition was -0.7% (BCHE; enzyme activity; inhibitor; Ellman; 1 µM).
